Results published in the M2OR odorant receptor database.

The compounds below were run against T1, OR8D1 (Homo sapiens) (UniProt Q8WZ84). Details: stereoisomer not certain.
T1 sequence (whole entry): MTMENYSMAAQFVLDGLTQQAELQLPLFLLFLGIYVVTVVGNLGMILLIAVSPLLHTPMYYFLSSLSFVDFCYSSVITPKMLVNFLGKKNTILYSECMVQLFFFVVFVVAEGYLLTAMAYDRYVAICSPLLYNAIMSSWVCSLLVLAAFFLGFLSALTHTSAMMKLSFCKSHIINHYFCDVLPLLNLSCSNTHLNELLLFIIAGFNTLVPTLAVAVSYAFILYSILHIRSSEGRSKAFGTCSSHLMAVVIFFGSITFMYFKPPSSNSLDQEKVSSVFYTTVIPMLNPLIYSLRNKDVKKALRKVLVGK
Method in brief: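 Each receptor–molecule pair is labelled responsive or non-responsive (inactive) according to whether the original authors judged the measured signal statistically different from baseline. The data were taken from the main text and supplementary material of published papers and checked for typos and inconsistencies. Assay methods differed by source, with transient luciferase assays in mammalian cell lines being common.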
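Further: active if original authors judged signal statistically different from baseline.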

Odorant receptor agonist call, inactive:
Cc1cccc(C)c1O
CCC(C)CCC(=O)[O-] (stereo not drawn)
CCC=CCCC=CCO
C=CCSC
Cc1occc(=O)c1O
CC(=O)OCC=Cc1ccccc1
CCC(=O)C(C)S (stereo not drawn)
CCC=O
SCc1cccs1
CCCC1CCCC(=O)O1 (stereo not drawn)
CCCCCCC1CCC(=O)O1 (stereo not drawn)
CCOC(C)=O
CCCCC(=O)O
CCCC(O)CC(=O)OCC (stereo not drawn)
CC=Cc1ccc(OC)cc1
C=CC(=O)CCCCC
CCc1cccc(O)c1
CCCC(=O)OCC
CCCCCCO
CCCC(=O)OC
CCCCCC=CC=O
CCCCCCCCCO
CCC(=O)C(C)=O
CCCCC1CCC(=O)O1 (stereo not drawn)
CC(C)c1ccc(C=O)cc1
CSSSC
COc1nccnc1CC(C)C
CCC(C)CO (stereo not drawn)
CCCCCCCC1CCC(=O)O1 (stereo not drawn)
CCCCC(C)CCC(=O)O (stereo not drawn)
CCCCC=CC=O
CC(C)(S)CCOC=O
CSCCC=O
CC1=CCC(C(C)(C)S)CC1 (stereo not drawn)
CCCC=CC=O
CCCCCCCC(C)=O
CCC(S)C(C)=O (stereo not drawn)
O=C(O)CCc1ccccc1
